Measurements taken from BindingDB's records for doi:10.1021/jm9003297 (University of Bonn, 2009).

Experiments:
P2Y purinoceptor 12 = P2Y purinoceptor 12 (Homo sapiens, UniProt Q9H244); assay: Displacement of [3H]PSB0413 from human platelet P2Y12 receptor
Method in brief: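 Membranes from outdated human blood-bank platelets (4-5 days post-donation), washed, centrifuged, homogenized, stored at -80 °C. 100 µg protein incubated with 5 nM [³H]PSB-0413 in 50 mM Tris-HCl pH 7.4 for 1 h at rt, then filtered over GF/B. Nonspecific binding with 1 mM ADP. Screen at 10 µM. Ki from curves of 6-7 concentrations over 3 log units. At least three experiments in triplicate.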

[1] = Displacement of [3H]DPCPX from human adenosine A1 receptor expressed in CHO cells assessed as ratio of IC50 in presence of GTP to absence of GTP by GTP shift assay

Sequence of P2Y purinoceptor 12 (Q9H244 whole entry): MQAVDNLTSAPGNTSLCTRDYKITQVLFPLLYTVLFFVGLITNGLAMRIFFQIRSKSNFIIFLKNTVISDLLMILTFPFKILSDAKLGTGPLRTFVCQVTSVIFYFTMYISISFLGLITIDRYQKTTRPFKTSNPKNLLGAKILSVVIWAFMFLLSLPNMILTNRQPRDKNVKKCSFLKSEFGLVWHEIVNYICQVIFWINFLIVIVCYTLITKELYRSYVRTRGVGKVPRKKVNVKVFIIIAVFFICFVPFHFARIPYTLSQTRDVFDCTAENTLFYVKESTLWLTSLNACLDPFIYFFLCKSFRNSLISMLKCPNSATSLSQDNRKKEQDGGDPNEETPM

Row | IC50 [1] [µM] | Compound | Ki (P2Y purinoceptor 12) [µM]
1 | – | CN(C)[C@@H]1C(=O)C(C(N)=O)C(=O)[C@@]2(O)C(=O)C3C(=O)c4c(O)ccc(Cl)c4[C@@](C)(O)[C@H]3C[C@@H]12 (stereo partly drawn) | > 10
2 | – | CN(C)[C@@H]1C(=O)C(C(N)=O)C(=O)[C@@]2(O)C(=O)C3C(=O)c4c(O)cccc4[C@@](C)(O)[C@H]3C[C@@H]12 (stereo partly drawn) [Achromycin] | > 10
3 | 0.76 | Nc1c(S(=O)(=O)O)cc(Nc2ccc(Nc3ncccn3)c(S(=O)(=O)O)c2)c2c1C(=O)c1ccccc1C2=O [Disodium 1-amino-4-[4-([1,3]diazine-2-ylamino)-3-sulfophenylamino]-9,10-dioxo-9,10-dihydroanthracene-2-sulfonate] | –
